RBBP9 inh = human RBBP9 hydrolase inhibition | recombinant RBBP9, FP-Rh probe fluorescence polarization | inhibition, % at 7.94 µM | hit rate 0.2% among 220,000 | AID 1515;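 active = inhibition above the campaign mean of all tested compounds plus 3 SD, cut at about 14% in these data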;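 also: plate controls were DMSO wells with RBBP9 for no effect and wells lacking RBBP9 protein for full effect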
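Controls: DMSO-treated enzyme wells and wells lacking RBBP9 | Material: RBBP9 protein | Technique: Fluorescence polarization | Replication: Single well per compound, no replicates | Buffer or medium: Tris-NaCl-Pluronic buffer, pH 8.0 | Timing: 30 min compound preincubation, 45 min probe labeling, 25 °C | Read-out basis: Percent inhibition from mP, scaled between DMSO and no-protein wells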
PAD4 inh = inhibitors of human PAD4 | Q9UM07 | recombinant PAD4, RCA probe fluorescence polarization | hit rate 0.41% among 330,000 | AID 485272 | inhibition, % at 6.36 µM;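 active = percent inhibition above a cutoff equal to the mean of all tested compounds plus 3 SD, cut at about 15% in these data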;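 also: 0% = PAD4 with RCA probe and DMSO and 100% = probe without PAD4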
PRMT1 FP inh = blocks human protein arginine methyltransferase 1. hit rate 1.3% among 370,000. Q99873. inhibition, % at 2.79 µM. recombinant PRMT1, activity-based probe fluorescence polarization;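 active = inhibition above about 21% made by adding two undisclosed values, limit read from the data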
Target sequence (Q99873 whole entry, looked up): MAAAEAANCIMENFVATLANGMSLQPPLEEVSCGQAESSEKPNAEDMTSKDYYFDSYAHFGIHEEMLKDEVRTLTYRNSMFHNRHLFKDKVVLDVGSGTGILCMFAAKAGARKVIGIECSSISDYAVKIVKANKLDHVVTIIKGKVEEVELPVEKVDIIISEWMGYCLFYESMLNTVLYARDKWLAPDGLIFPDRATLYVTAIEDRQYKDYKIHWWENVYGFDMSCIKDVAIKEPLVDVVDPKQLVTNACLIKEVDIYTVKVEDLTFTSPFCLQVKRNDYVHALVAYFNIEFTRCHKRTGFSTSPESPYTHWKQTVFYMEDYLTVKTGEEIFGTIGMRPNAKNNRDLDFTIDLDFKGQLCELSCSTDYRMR
SIAE inh = human SIAE inhibition, primary screen; SIAE FP-Rh probe binding, fluorescence polarization; inhibition, % at 9.66 µM; hit rate 0.69% among 370,000; AID 1053197;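 active = inhibition above a cutoff: mean of compounds within the control limits plus 3 SD of those, cut at about 17% in these data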;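 also: 0% = plate median of compound wells and 100% = probe without SIAE protein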
GSTO1 inh = blocks human GSTO1 in RBBP9 counter-screen; AID 1974; inhibition, % at 5.96 µM; P78417; hit rate 1.1% among 300,000; recombinant GSTO1, activity-based probe fluorescence polarization;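 active = inhibition above the campaign mean inhibition plus 3 SD, cut at about 35% in these data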;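 also: 0% = GSTO1-1 with DMSO and 100% = wells lacking GSTO1-1 enzyme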
PRMT1 confirm = PRMT1 (human) inhibition, FP confirmation | shares compounds with PRMT1 FP inh | recombinant His-PRMT1, activity-based probe fluorescence polarization | inhibition, % at 2.79 µM | hit rate 42% among 3,300 | AID 687036;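 active = mean inhibition across replicates above the hit cutoff derived for the earlier primary screen, cut at about 22% in these data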
The depositor's hits bear a star; nt = no result given. In the library only some 2.7% were active in any assay of this set; here they are far more common.

SMILES	RBBP9 inh	PAD4 inh	PRMT1 FP inh	SIAE inh	GSTO1 inh	PRMT1 confirm
CCCCNC(=O)C1(C(=O)C2CC2)CC(C(=O)OCC)=NO1 (centres undefined)	nt	nt	-5.4	7.3	nt	nt
C1CSC2(N1)C1CC3CC2CC(C1)C31NCCS1 (centres undefined)	-3.2	-2.0	62.6*	8.9	12.5	45.4*
COC(=O)c1cnn2c(C(F)(F)F)cc(-c3ccc(F)cc3)nc12	-4.6	-1.9	-1.2	3.5	-1.0	nt
CC(=O)Nc1ccc(SC[C@H](Cc2ccccc2)N2CCN(CCc3ccccc3)CCC2=O)cc1	nt	6.6	29.2*	3.9	0.3	41.9*
CC(C)C1Oc2cc3oc(=O)ccc3cc2C1=O (centres undefined)	-0.5	3.9	2.5	10.5	4.1	nt
Cc1nn(C2CCS(=O)(=O)C2)c(Cl)c1/C=C/C(=O)OCC(=O)Nc1ccccc1[N+](=O)[O-] (centres undefined)	7.7	-2.2	-2.4	3.2	-5.0	nt
COc1cc(N)c(Cl)cc1C(=O)OCC(=O)NCC1CCCCC1	nt	1.3	33.9*	-0.6	nt	-7.6
CCOC(=O)c1nncc(-c2ccccc2)n1	nt	-2.0	-1.0	-0.9	nt	nt
Cc1ccc(NNC(N)=S)cc1Cl	1.9	7.3	28.0*	0.6	-1.7	3.0
CC(C)C[C@@H](CN1CCC[C@H]1CN1C(=O)C(=O)NC[C@@H]1Cc1ccc(O)cc1)N1C[C@H](Cc2ccccc2)N(CCc2ccccc2)C(=O)C1=O	nt	nt	-3.6	2.5	nt	nt
O=C(O)c1ccccc1NS(=O)(=O)c1ccc(N/N=C/c2cccc(O)c2O)c([N+](=O)[O-])c1	nt	nt	34.6*	-0.3	nt	29.3*
C[C@H](CO)N1C[C@H](C)[C@@H](CN(C)C(=O)NC2CCCCC2)Oc2c(NS(=O)(=O)c3cccs3)cccc2C1=O	nt	-2.8	-3.6	-5.7	nt	nt
COc1ccc2c(CN3CCN(c4ccc(Cl)c(Cl)c4)CC3)cc(=O)oc2c1	nt	nt	-2.4	5.7	nt	nt
COc1ccc2sc(SCCCS(=O)(=O)O)[n+](CCCS(=O)(=O)[O-])c2c1	-4.8	-1.1	58.0*	2.5	-4.0	59.0*
COC(=O)[C@@]1(Sc2ccc(C)cc2)CC(=O)N[C@@H]1c1ccco1	nt	nt	52.4*	6.6	nt	1.1
CCCCCCCCc1nc(=S)[nH][nH]1	2.2	0.8	27.1*	-3.3	-0.2	36.6*
CN(NC(=S)Nc1ccc(OC(F)F)cc1)C(=S)Nc1ccc(OC(F)F)cc1	-3.8	9.3	44.5*	2.5	0.6	-1.7
CCN1CCN(S(=O)(=O)c2ccc(Cl)c(C(=O)Nc3ccccc3N3CCCC3)c2)CC1	nt	2.2	-2.5	-15.2	1.7	nt
CC1CCN(C(c2ccccc2)c2nnnn2C(C)(C)C)CC1 (centres undefined)	-3.4	-7.4	3.3	-0.6	1.5	nt
COc1ccc(Cl)cc1-c1n[nH]c(=S)n1C1CCCCC1	-7.9	1.9	13.4	-4.4	-5.9	nt
Cc1ncc(CO)c(/C=N/NC(=S)Nc2cccc(Cl)c2)c1O	-5.0	-0.8	nt	nt	3.8	nt
COc1ccc(C2Nc3ccccc3C(=O)N2Cc2ccco2)cc1COc1ccccc1C (centres undefined)	nt	nt	3.3	-10.7	nt	nt
COc1ccc(C(=O)Cn2c(NCCCO)nc3ccccc32)cc1OC	nt	-2.8	47.5*	12.0	1.8	6.3
Cc1cc(NC(=O)CSC2=NCCS2)no1	-6.5	-0.8	38.9*	-6.1	-5.0	18.5
Cc1cc(NC(=O)C(C)SCC(=O)Nc2ccccc2N2CCCC2)no1 (centres undefined)	nt	-0.4	-3.8	7.8	0.5	nt
SMILES	RBBP9 inh	PAD4 inh	PRMT1 FP inh	SIAE inh	GSTO1 inh	PRMT1 confirm
Cc1ccc(C2NCCS2)cc1 (centres undefined)	1.1	0.2	32.3*	1.2	7.4	8.0
CCN1/C(=C/C(=O)c2ccco2)Sc2ccccc21	-4.2	-0.8	44.7*	-3.9	14.3	5.7
CCCn1nc(NC(=O)c2cccs2)c2cc3cccc(C)c3nc21	-14.7	-5.1	5.0	-1.3	-4.9	nt
COc1ccc(N2C(=O)CC(N3CCCC4CCCCC43)C2=O)cc1 (centres undefined)	-8.2	5.8	52.5*	2.9	10.7	3.2
O=C(O)C(Cc1ccccc1)N1C(=O)/C(=C/c2cccnc2)SC1=S (centres undefined)	2.7	0.8	26.2*	-0.7	14.1	4.5
CNc1ccccc(C(=O)/C=C/c2ccccc2OC)c1=O	-5.3	-2.8	35.5*	4.5	28.4	39.0*
COC(=O)c1ccc2nc(-c3ccccc3)c(Cc3ccsc3)n2c1	nt	nt	3.4	-1.0	nt	nt
COCc1[nH][nH]c(=O)c1C=Nc1ccccc1	3.0	-3.5	1.0	-0.1	2.6	nt
Cc1nc2cc(NC(=O)N3CCN(c4ccccn4)CC3)ccc2o1	-4.0	-7.9	1.6	0.9	0.5	nt

Bioassay records as filed in PubChem BioAssay.
